# Measured values: ChEMBL document CHEMBL4145601, “Novel Nitric Oxide Donors of Phenylsulfonylfuroxan and 3-Benzyl Coumarin Derivatives as Potent Antitumor Agents” (ACS Med Chem Lett, 2018)
# The source made the active and inactive calls. The rule behind the calls is not given here.
# Columns and labels:
# [1] = Antiproliferative activity against human A2780/CDDP cells after 48 hrs by MTT assay; format: functional, cell-based
# Outline: (§1)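 Drug-resistant human tumour lines were A2780/CDDP (cisplatin-resistant ovarian), MDA-MB-231/Gem (gemcitabine-resistant breast), MCF-7/ADR and KB-V. Antiproliferation was read by MTT assay. IC50 is the mean of triplicate determinations.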
# [2] = Antiproliferative activity against human OVCA433 cells after 48 hrs by MTT assay; format: functional, cell-based; conditions: OVCA433, 48 h
# Outline: (§2)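 Human tumour lines were HeLa (cervical), SKOV3, OVCA429, OVCA433 and A2780 (ovarian), A549 (non-small cell lung), MDA-MB-231 and MCF-7 (breast), and KB (oral epidermoid). Antiproliferation was read by MTT assay. IC50 is the mean of triplicate determinations.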
# A2780 [3] = test: Antiproliferative activity against human A2780 cells after 48 hrs by MTT assay; format: functional, cell-based; conditions: A2780, 48 h; outline: as §2
# SK-OV-3 = test: Antiproliferative activity against human SKOV3 cells after 48 hrs by MTT assay; format: functional, cell-based; conditions: SK-OV-3, 48 h; outline: as §2
# HUVEC = test: Cytotoxicity against HUVEC after 48 hrs by MTT assay; format: cell-based; conditions: Homo sapiens
# Outline: (§3)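 Non-tumour human cells were HUVEC (umbilical vein endothelial), T29 (immortalized, nontumorigenic ovarian epithelial), WI-38 (lung fibroblasts) and MCF-10A (nontumorigenic breast epithelial). Viability was read by tetrazolium assay. IC50 is the mean of triplicate determinations.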
# [4] = Antiproliferative activity against human KBV cells after 48 hrs by MTT assay; format: functional, cell-based; outline: as §1
# A549 = test: Antiproliferative activity against human A549 cells after 48 hrs by MTT assay; format: functional, cell-based; conditions: A549, 48 h; outline: as §2
# [5] = Selectivity ratio of IC50 for human MCF7 cells to IC50 for MCF7/ADR cells; format: functional
# Outline: (§4)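 Selectivity ratio = IC50 in the drug-sensitive parent line / IC50 in its resistant subline (A2780 vs A2780/CDDP, MDA-MB-231 vs MDA-MB-231/Gem, MCF-7 vs MCF-7/ADR, KB vs KB-V). Each IC50 came from MTT assays, mean of triplicates.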
# KB = test: Antiproliferative activity against human KB cells after 48 hrs by MTT assay; format: functional, cell-based; outline: as §2
# MV4-11 = test: Antiproliferative activity against human MV411 cells after 72 hrs by MTS assay; format: functional, cell-based; conditions: MV4-11, 72 h
# Outline: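 Human myeloid leukaemia MV-4-11 cells; antiproliferation read by MTS assay. IC50 is the mean of triplicate determinations.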
# HeLa = test: Antiproliferative activity against human HeLa cells after 48 hrs by MTT assay; format: functional, cell-based; outline: as §2
# WI-38 = test: Cytotoxicity against human WI38 cells after 72 hrs by MTS assay; format: cell-based; conditions: WI-38, 72 h; outline: as §3
# MDA-MB-231 = test: Antiproliferative activity against human MDA-MB-231 cells after 48 hrs by MTT assay; format: functional, cell-based; conditions: MDA-MB-231, 48 h
# [6] = Antiproliferative activity against human OVCA429 cells after 48 hrs by MTT assay; format: functional, cell-based; conditions: OVCA429, 48 h; outline: as §2
# [7] = Selectivity ratio of IC50 for human A2780 cells to IC50 for A2780/CDDP cells; format: functional; outline: as §4
# [8] = target: Dual specificity mitogen-activated protein kinase kinase; MEK1/2 (Homo sapiens) (UniProt P36507+Q02750); test: Inhibition of MEK (unknown origin); format: protein assay
# [9] = Selectivity ratio of IC50 for human KB cells to IC50 for KBV cells; format: functional; outline: as §4
# [10] = Drug metabolism in human A2780 cells assessed as nitric oxide release at 100 uM after 150 mins by Griess assay; format: ADME, cell-based; conditions: a2780, 2.5 h
# MCF-10A = test: Cytotoxicity against human MCF10A cells after 72 hrs by MTS assay; format: cell-based; outline: as §3
# MM1.S = test: Antiproliferative activity against human MM1S cells after 72 hrs by MTS assay; format: functional, cell-based
# [11] = Selectivity ratio of IC50 for human MDA-MB-231 cells to IC50 for MDA-MB-231/Gem cells; format: functional; outline: as §4
# [12] = Antiproliferative activity against human MDA-MB-231/Gem cells after 48 hrs by MTT assay; format: functional, cell-based
# [13] = Cytotoxicity against human T29 cells after 48 hrs by MTT assay; format: cell-based; conditions: T29, 48 h; outline: as §3
# MCF7 = test: Antiproliferative activity against human MCF7 cells after 48 hrs by MTT assay; format: functional, cell-based; conditions: MCF7, 48 h; outline: as §2
# NCI/ADR-RES = test: Antiproliferative activity against human MCF7/ADR cells after 48 hrs by MTT assay; format: functional, cell-based; outline: as §1
# [14] = Resistance ratio of IC50 for human KBV cells to IC50 for human KB cells; format: functional
# Outline: (§5)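 Resistance ratio = IC50 in the resistant line / IC50 in the drug-sensitive parent line. Each IC50 came from MTT assays, mean of triplicate determinations.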
# A2780 [15] = test: Induction of apoptosis in human A2780 cells assessed as increase in late apoptotic cells at 10 to 20 nM measured after 24 hrs by Annexin-V-FITC/propidium iodide staining based flow cytometric method; format: functional, cell-based
# A2780 [16] = test: Induction of apoptosis in human A2780 cells assessed as increase in early apoptotic cells at 10 to 20 nM measured after 24 hrs by Annexin-V-FITC/propidium iodide staining based flow cytometric method; format: functional, cell-based
# Homo sapiens = species: Homo sapiens; test: Antiproliferative activity against human A2780/CDDP cells at 50 nM after 48 hrs in presence of scavenger c-PTIO by MTT assay; format: functional, cell-based
# Outline: (§6)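 A2780 and A2780/CDDP cells were exposed to compound at 50 nM together with a series of concentrations of the NO scavenger c-PTIO. Antiproliferation was measured and reported as mean ± SEM of two independent experiments.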
# A2780 [17] = test: Antiproliferative activity against human A2780 cells at 50 nM after 48 hrs in presence of scavenger c-PTIO by MTT assay; format: functional, cell-based; outline: as §6
# [18] = Resistance ratio of IC50 for human MDA-MB-231/Gem cells to IC50 for human MDA-MB-231 cells; format: functional; outline: as §5
# Dual specificity mitogen-activated protein kinase kinase; MEK1/2 (Homo sapiens), sequence (P36507 whole entry, looked up): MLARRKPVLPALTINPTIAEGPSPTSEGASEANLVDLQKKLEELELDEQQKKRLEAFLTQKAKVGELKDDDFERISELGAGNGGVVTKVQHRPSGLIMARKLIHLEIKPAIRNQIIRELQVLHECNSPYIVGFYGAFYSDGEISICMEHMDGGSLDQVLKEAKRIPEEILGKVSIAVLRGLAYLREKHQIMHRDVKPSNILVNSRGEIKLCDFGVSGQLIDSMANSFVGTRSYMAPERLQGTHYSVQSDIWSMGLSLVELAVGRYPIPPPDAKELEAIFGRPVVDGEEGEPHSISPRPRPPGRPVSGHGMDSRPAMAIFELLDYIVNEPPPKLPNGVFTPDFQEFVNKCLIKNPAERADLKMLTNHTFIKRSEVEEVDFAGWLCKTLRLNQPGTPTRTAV
# Dual specificity mitogen-activated protein kinase kinase; MEK1/2 (Homo sapiens), sequence (Q02750 whole entry, looked up): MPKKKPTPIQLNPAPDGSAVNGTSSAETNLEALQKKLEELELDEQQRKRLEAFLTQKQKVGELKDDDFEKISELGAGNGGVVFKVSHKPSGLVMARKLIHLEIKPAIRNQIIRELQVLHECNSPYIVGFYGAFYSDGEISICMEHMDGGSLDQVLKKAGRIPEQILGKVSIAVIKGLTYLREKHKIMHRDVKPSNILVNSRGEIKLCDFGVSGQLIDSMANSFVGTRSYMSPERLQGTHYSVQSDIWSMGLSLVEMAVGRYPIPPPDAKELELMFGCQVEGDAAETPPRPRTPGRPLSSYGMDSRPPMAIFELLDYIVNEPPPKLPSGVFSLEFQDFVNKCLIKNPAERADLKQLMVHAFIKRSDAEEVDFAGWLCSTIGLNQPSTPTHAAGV
IC50 (A2780 [3]),IC50 (SK-OV-3),IC50 (A549),IC50 (KB),IC50 (MV4-11),IC50 (HeLa),IC50 (MDA-MB-231),Drug metabolism [10],IC50 (MCF7),SMILES,IC50 [1],IC50 [2],IC50 (HUVEC),IC50 [4],Ratio IC50 [5],IC50 (WI-38),IC50 [6],Ratio IC50 [7],Ratio IC50 [9],IC50 [12],IC50 (NCI/ADR-RES),other results
12.7 nM,17.3 nM,2 nM,4540 nM,24.5 nM,22.9 nM,6 nM,Metabolite_Detected,2350 nM,Cc1c(Cc2ccccc2)c(=O)oc2cc(OCCOc3no[n+]([O-])c3S(=O)(=O)c3ccccc3)ccc12,94 nM,1.1 nM,440 nM,16 nM,144.2,> 20000 nM,1.7 nM,0.1,283.9,25.2 nM,16.3 nM,inhibition [8]: inactive; IC50 (MCF-10A): > 20000 nM; IC50 (MM1.S): 12 nM; Ratio IC50 [11]: 0.2; IC50 [13]: > 5000 nM
–,–,–,0.65 nM,–,–,–,–,–,CC[C@]1(O)C[C@H]2CN(CCc3c([nH]c4ccccc34)[C@@](C(=O)OC)(c3cc4c(cc3OC)N(C=O)[C@H]3[C@@](O)(C(=O)OC)[C@H](OC(C)=O)[C@]5(CC)C=CCN6CC[C@]43[C@@H]65)C2)C1 [VINCRISTINE],–,–,–,417 nM,–,–,–,–,–,–,–,Ratio IC50 [14]: 646
8.7 nM,35.8 nM,3.3 nM,2180 nM,29.3 nM,17.8 nM,0.5 nM,Metabolite_Detected,1860 nM,COc1cc(OCCOc2no[n+]([O-])c2S(=O)(=O)c2ccccc2)ccc1C(=O)/C=C/c1ccccc1,51.7 nM,10.1 nM,410 nM,13.9 nM,103.6,440 nM,4.4 nM,0.2,157,10.5 nM,18 nM,inhibition [8]: inactive; IC50 (MM1.S): 28 nM; Ratio IC50 [11]: 0.05; IC50 [13]: 2500 nM
20.9 nM,47.3 nM,45.8 nM,127 nM,28.3 nM,62.2 nM,–,Metabolite_Detected,445 nM,Cc1cc(=O)oc2cc(OCCOc3no[n+]([O-])c3S(=O)(=O)c3ccccc3)ccc12,85.7 nM,131 nM,130 nM,24.9 nM,–,90 nM,41.1 nM,–,–,–,157 nM,Activity (A2780 [15]): Active; IC50 (MCF-10A): 660 nM; IC50 (MM1.S): 21 nM; IC50 [13]: 1800 nM
10.2 nM,19.2 nM,7.9 nM,1140 nM,66.3 nM,15.4 nM,1.1 nM,Metabolite_Detected,3130 nM,CNS(=O)(=O)Nc1cccc(Cc2c(C)c3ccc(OCCOc4no[n+]([O-])c4S(=O)(=O)c4ccccc4)cc3oc2=O)c1,47.2 nM,16.3 nM,190 nM,65.4 nM,62.5,1360 nM,6.1 nM,0.2,17.5,50.4 nM,50.1 nM,inhibition [8]: inactive; IC50 (MM1.S): 24 nM; Ratio IC50 [11]: 0.02; IC50 [13]: > 5000 nM
14.5 nM,25 nM,3.5 nM,1660 nM,29.6 nM,6.9 nM,1.4 nM,Metabolite_Detected,1410 nM,COc1cc(OCCOc2no[n+]([O-])c2S(=O)(=O)c2ccccc2)ccc1C(=O)/C=C/c1ccc(F)cc1,34.1 nM,6.6 nM,360 nM,10.1 nM,29.5,560 nM,4 nM,0.4,164.9,93 nM,47.9 nM,inhibition [8]: inactive; Activity (A2780 [16]): Active; IC50 (MM1.S): 25 nM; Ratio IC50 [11]: 0.02; IC50 [13]: 3500 nM
6.6 nM,8.3 nM,3.7 nM,3230 nM,27.2 nM,2.8 nM,0.8 nM,Metabolite_Detected,2850 nM,Cc1c(Cc2ccc(F)cc2)c(=O)oc2cc(OCCOc3no[n+]([O-])c3S(=O)(=O)c3ccccc3)ccc12,22.8 nM,3.3 nM,270 nM,11 nM,559.4,> 20000 nM,3.9 nM,0.3,294,6.9 nM,5.1 nM,Activity (Homo sapiens): inactive; inhibition [8]: inactive; Activity (A2780 [17]): inactive; Activity (A2780 [16]): Active; IC50 (MCF-10A): > 20000 nM; IC50 (MM1.S): 143 nM; Ratio IC50 [11]: 0.1; IC50 [13]: > 5000 nM
–,–,–,–,0.3 nM,–,–,–,–,Cc1ccc(NC(=O)NCc2ccc3c(c2)CN(C2CCC(=O)NC2=O)C3=O)cc1Cl (stereo not given),–,–,–,–,–,> 20000 nM,–,–,–,–,–,IC50 (MCF-10A): 5 nM
1640 nM,3910 nM,4780 nM,3690 nM,–,8830 nM,1230 nM,–,3500 nM,COCCOc1no[n+]([O-])c1S(=O)(=O)c1ccccc1,4820 nM,4390 nM,–,1960 nM,0.5,–,5170 nM,0.3,1.9,4750 nM,7840 nM,Ratio IC50 [11]: 0.3
–,–,–,–,> 20000 nM,–,–,–,–,Nc1cccc2c1CN(C1CCC(=O)NC1=O)C2=O (stereo not given) [LENALIDOMIDE],–,–,–,–,–,> 20000 nM,–,–,–,–,–,IC50 (MCF-10A): > 20000 nM
–,–,–,–,–,–,36.4 nM,–,–,Nc1ccn([C@@H]2O[C@H](CO)[C@@H](O)C2(F)F)c(=O)n1 [GEMCITABINE],–,–,–,–,–,–,–,–,–,> 50000 nM,–,Ratio IC50 [18]: >1373
–,–,–,–,–,–,–,–,–,COc1cccc2c1C(=O)c1c(O)c3c(c(O)c1C2=O)C[C@@](O)(C(=O)CO)C[C@@H]3O[C@H]1C[C@H](N)[C@H](O)[C@H](C)O1 [DOXORUBICIN],–,–,–,–,–,–,–,–,–,–,> 100000 nM,–
